Results as given in ChEMBL document CHEMBL5331118, “Allosteric Inhibitors of Macrophage Migration Inhibitory Factor (MIF) Interfere with Apoptosis-Inducing Factor (AIF) Co-Localization to Prevent Parthanatos” (J Med Chem, 2023).
Calls of active or inactive are those of the source. The calls are words filed in the database; no cut-off is given here.

Experiments:
[1] = target: T1, Macrophage migration inhibitory factor (Homo sapiens) (UniProt P14174); assay: Reversible inhibition of recombinant human MIF tautomerase activity expressed in Escherichia coli BL21 assessed as recovery of enzyme activity at 25 uM using PP as substrate preincubated for 10 mins followed by substrate addition and measured after 20 mins by jump dilution method; conditions: time 30.0 min
T1 sequence (whole entry): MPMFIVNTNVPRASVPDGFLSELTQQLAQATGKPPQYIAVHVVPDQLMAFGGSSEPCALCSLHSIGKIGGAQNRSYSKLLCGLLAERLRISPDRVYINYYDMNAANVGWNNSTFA

[2] = tested on: HeLa; assay: (§1) Protection against MNNG-induced parthanatos in human HeLa cells assessed as cell viability preincubated for 3 hrs prior to MNNG addition and measured for 15 mins followed by fresh media replacement for 24 hrs by Hoechst 33342 and propidium iodide staining based flow cytometry analysis; type: functional; conditions: time 1635.0 min
Summary of the method: (§2)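 HeLa cells in DMEM/10% FBS, 5×10^5 per well, were pretreated 3 h with 100 μM inhibitor, then given 50 μM MNNG for 15 min. Medium was replaced and cells were cultured 24 h. Trypsinized cells were stained with 7 μM Hoechst 33342 and 2 μM PI and analysed by flow cytometry. Hoechst-only cells were counted as live, Hoechst+PI cells as dead.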

[3] = tested on: HeLa; assay: as §1, with “analysis (reference value: 20 %)” for “analysis”; type: functional; conditions: time 1635 min; 27.25 h; summary of the method: as §2
[4] = tested on: HeLa; assay: Protection against MNNG-induced parthanatos in human HeLa cells assessed as restoration of original phenotype at 3.7 to 100 uM; type: functional, cell-based; conditions: dose 3.7-100 µM, TDE = time-dependent effect
[5] = tested on: HeLa; assay: Protection against MNNG-induced parthanatos in human HeLa cells assessed as restoration of original phenotype after 0.5 to 3 hrs; type: functional, cell-based; conditions: time 0.5-3 hrs
[6] = tested on: HeLa; assay: Inhibition of MNNG-induced DNA damage in human HeLa cells preincubated for 2 hrs followed by MNNG addition and measured after 2 hrs by comet assay; type: functional, cell-based; conditions: time 4.0 hrs
Summary of the method: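 Alkaline comet assay. HeLa cells were given 50 μM inhibitor or none for 2 h, then 10 μM MNNG for 2 h. Cells were embedded in 1% low-melt agarose and lysed overnight at 4 °C in alkaline lysis solution (pH > 13). Electrophoresis ran at pH > 12, 0.6 V/cm, 25 min. Slides were stained with 2.5 μg/mL PI, imaged by fluorescence microscopy and quantified by image analysis.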

[7] = tested on: HeLa; assay: Induction of DNA damage in human HeLa cells by comet assay; type: toxicity, cell-based
[8] = tested on: HeLa; assay: Inhibition of MNNG-induced DNA damage in human HeLa cells preincubated for 2 hrs followed by MNNG addition by gel electrophoresis assay; type: functional, cell-based; conditions: dose 50.0 µM, TDE = time-dependent effect
[9] = tested on: HeLa; assay: Inhibition of MNNG-induced DNA damage in human HeLa cells preincubated for 2 hrs followed by MNNG addition and measured after 2 hrs by gel electrophoresis assay; type: functional, cell-based; conditions: dose 1.2-100 µM, time 4.0 hrs
[10] = tested on: HeLa; assay: Inhibition of MIF nuclear translocation in human HeLa cells at 100 uM preincubated for 3 hrs followed by MNNG stimulation for 15 mins by immunofluorescence staining based confocal microscopic analysis; type: functional, cell-based; conditions: time 195.0 min
Summary of the method: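 HeLa cells on coverslips got ±100 μM inhibitor for 3 h, then MNNG (50 μM, 15 min), and were incubated overnight. They were methanol-fixed and blocked with 2% BSA. MIF was stained with a rabbit polyclonal and Alexa488 secondary, AIF with a mouse monoclonal and Alexa647 secondary, and nuclei with NucBlue. Nuclear localization was imaged by confocal microscopy.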

[11] = target: T1, Macrophage migration inhibitory factor (Homo sapiens); assay: Inhibition of recombinant C-terminal His-tagged human MIF tautomerase activity expressed in Escherichia coli BL21 assessed as residual activity at 10 uM using PP as substrate preincubated for 10 mins and followed by substrate addition and measured for 3 mins by microplate reader analysis relative to control; conditions: time 13.0 min

| inhibition [1] | Activity [11] | Structure (SMILES) | Activity [2] | Activity [3] | Activity [4] | Activity [5] | inhibition [6] | Activity [7] | inhibition [8] | inhibition [9] | inhibition [10] |
| --- | --- | --- | --- | --- | --- | --- | --- | --- | --- | --- | --- |
| Active | – | O=C(Nc1ccccc1)c1ccc(-n2cc(C(=O)NCc3cccs3)nn2)cc1 | Dose-Dependent Effect | 50% | Tde | Dose-Dependent Effect | Active | Non-Toxic | Tde | Dose-Dependent Effect | Active |
| – | 68% | O=C(NCCc1ccccc1)c1cn(-c2cccc3ncccc23)nn1 | – | – | – | – | – | – | – | – | – |
| – | 44% | N#Cc1ccc(-n2cc(C(=O)Nc3ccc(Br)cc3)nn2)cc1 | – | – | – | – | – | – | – | – | – |
